Test [1] concerns OVCAR-3. Description: Antiproliferative activity was determined for 50% growth inhibition against human ovarian OVCAR-3 cell line. It is filed as functional. The essentials:
(§1)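 Human cancer cell lines from the roughly 55-line panel. GI50 is the concentration giving 50% growth inhibition. The test range was 10^-4 to 10^-8 M. Values outside the range were set to the minimum (10^-8 M) or the maximum (10^-4 M).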

Test [2] relates to HOP-62. Description: Antiproliferative activity was determined for 50% growth inhibition against human lung HOP-62 cell line. Type of test: functional. To be noted: Homo sapiens, HOP-62. The essentials:
as §1

Test [3] has as its system SF-539. Description: Antiproliferative activity was determined for 50% growth inhibition against human CNS SF-539 cell line. Type of test: functional. The essentials: as §1
Test [4] deals with MDA-MB-435. Description: Antiproliferative activity was determined for 50% growth inhibition against human breast MDA-MB-435 cell line. Particulars: Homo sapiens, MDA-MB-435. It is filed as functional. The method, boiled down: as §1
For test [5], the system named is Panel (Carcinoma cell lines). Description: Mean graph midpoint for growth inhibition of all human cancer cell lines. Type of test: functional. The arrangement: unit: µM. The essentials:
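Mean graph midpoint across all cell lines successfully tested in the roughly 55-line human cancer panel. Each line's GI50 is the 50% growth-inhibition concentration, tested over 10^-4 to 10^-8 M. Out-of-range values were set to 10^-8 M or 10^-4 M before averaging.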

For test [6], the system named is SN12C. Description: Antiproliferative activity was determined for 50% growth inhibition against human renal SN12C cell line. Particulars: Homo sapiens, SN12C. It is filed as functional. The method, boiled down: as §1
In test [7] the test system is DU-145. Description: Antiproliferative activity was determined for 50% growth inhibition against human Prostate c. Type of test: functional. To be noted: DU-145, Prostate gland. The essentials:
as §1

For test [8], the system named is HCT-116. Description: Antiproliferative activity was determined for 50% growth inhibition against human colon HCT116 cell line. To be noted: Homo sapiens, HCT-116. It is filed as functional. The essentials: as §1
Test [9] relates to UACC-62. Description: Antiproliferative activity was determined for 50% growth inhibition against human melanoma UACC-62 cell line. It is filed as functional. To be noted: Homo sapiens, UACC-62. The essentials:
as §1

Test [10] concerns DU-145. Description: Antiproliferative activity was determined for 50% growth inhibition against human Prostate DU-145 cell line. Type of test: functional. Particulars: Homo sapiens, DU-145. The essentials:
as §1

For test [11], the target named is T1, DNA topoisomerase 1 (Homo sapiens) (UniProt P11387).
T1 sequence (whole entry): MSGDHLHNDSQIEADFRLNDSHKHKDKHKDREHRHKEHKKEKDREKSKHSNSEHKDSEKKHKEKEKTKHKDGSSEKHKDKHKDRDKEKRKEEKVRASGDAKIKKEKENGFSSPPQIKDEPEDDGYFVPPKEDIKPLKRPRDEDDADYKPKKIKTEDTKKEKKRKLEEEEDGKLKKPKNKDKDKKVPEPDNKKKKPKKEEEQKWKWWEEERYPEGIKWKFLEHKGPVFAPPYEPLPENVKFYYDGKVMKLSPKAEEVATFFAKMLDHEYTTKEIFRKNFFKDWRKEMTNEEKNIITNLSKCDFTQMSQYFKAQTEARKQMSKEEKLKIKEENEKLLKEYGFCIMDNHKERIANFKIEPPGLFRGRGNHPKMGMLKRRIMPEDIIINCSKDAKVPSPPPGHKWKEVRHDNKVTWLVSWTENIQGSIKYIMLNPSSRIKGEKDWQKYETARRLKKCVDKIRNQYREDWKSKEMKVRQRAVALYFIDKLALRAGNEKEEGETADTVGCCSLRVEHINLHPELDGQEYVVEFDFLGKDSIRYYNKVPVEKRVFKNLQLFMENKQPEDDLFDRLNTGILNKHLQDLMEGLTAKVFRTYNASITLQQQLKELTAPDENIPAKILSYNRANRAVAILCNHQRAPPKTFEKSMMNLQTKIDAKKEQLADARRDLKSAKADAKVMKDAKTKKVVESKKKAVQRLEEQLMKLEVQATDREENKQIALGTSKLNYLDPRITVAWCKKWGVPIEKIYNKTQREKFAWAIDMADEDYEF
Description: Inhibitory activity of compound against human recombinant DNA topoisomerase I mediated DNA cleavage; Weak activity.

In the case of `COc1cc2c3c(n(CCCNCCO)c(=O)c2cc1OC)-c1cc2c(cc1C3=O)OCO2.Cl`, the GI50 in test [1] is 0.35 µM; in test [2], 0.02 µM; in test [3], 0.04 µM; in test [4] it was 0.79 µM; in test [6] it was under 0.01 µM; in test [7] it was under 0.01 µM. The values for the 50% growth inhibitory concentration (GI50) in [8] and in test [9] were 0.1 µM and 0.03 µM, respectively. The compound also registered an MGM in test [5] of 0.11.
Turning to `O=C1c2ccccc2-c2c1c1ccccc1c(=O)n2CCCl`, the GI50 in test [10] was 3.5 µM; in test [1] (Homo sapiens, OVCAR-3) it was 5.87 µM; in test [2], 3.81 µM; in test [3] (Homo sapiens, SF-539), 2.48 µM; in test [4] it was 3.7 µM; in test [6], 4.39 µM. In addition, the concentration for 50% growth inhibition (GI50) came to 3.86 µM in [8] and 8.08 µM in [9]. The compound further yielded an MGM in test [5] of 4.37. Further, the Activity result in test [11] was “Weak activity”.

What is called GI50 is the concentration at which growth is held to half of that of the control.
